Key:
[1] = biological target: Somatostatin receptor type 4 (Homo sapiens, UniProt P31391); test: Inhibition of [125 I -Tyr]SRIF-14 binding to membranes isolated from CHO-K1 cells expressing cloned human SRIF receptor (sst-4) subtype; assay type: cell membranes
[2] = biological target: Somatostatin receptor type 1 (Homo sapiens, UniProt P30872); test: Inhibition of [125 I -Tyr]SRIF-14 binding to membranes isolated from CHO-K1 cells expressing cloned human SRIF receptor (sst-1) subtype; assay type: cell membranes
[3] = biological target: Somatostatin receptor type 5 (Homo sapiens, UniProt P35346); test: Inhibition of [125 I -Tyr]SRIF-14 binding to membranes isolated from CHO-K1 cells expressing cloned human SRIF receptor (sst-5) subtype; assay type: cell membranes
[4] = biological target: T1, Somatostatin receptor type 2 (Homo sapiens, UniProt P30874); test: Inhibition of [125 I -Tyr]SRIF-14 binding to membranes isolated from CHO-K1 cells expressing cloned human SRIF receptor (sst-2) subtype; assay type: cell membranes
[5] = biological target: T2, Somatostatin receptor type 3 (Homo sapiens, UniProt P32745); test: Inhibition of [125 I -Tyr]SRIF-14 binding to membranes isolated from CHO-K1 cells expressing cloned human SRIF receptor (sst-3) subtype; assay type: cell membranes
[6] = biological target: T2, Somatostatin receptor type 3; test: Inhibitory concentration required to inhibit SRIF-14 induced reduction of cAMP in CHO-K1 cells expressing the human sst3 receptor.; assay type: functional, cell-based
[7] = biological target: T1, Somatostatin receptor type 2; test: Inhibition of [125 I -Tyr]SRIF-14 binding to membranes isolated from CHO-K1 cells expressing each of the cloned human SRIF receptor (sst-2) subtypes; assay type: cell membranes
Summary of the method: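 Stable CHO-K1 clones transfected with human receptor cDNA in pCMV5. Membranes prepared from these cells, 10-20 µg protein/well, incubated with 0.05-0.1 nM [125I-Tyr11]SRIF-14 in 50 mM HEPES pH 7.4, 0.2% BSA, 5 mM MgCl2 plus protease inhibitors, 50-90 min at 37 °C depending on subtype. GF/C filtration, then counting. Nonspecific binding defined with 0.1 µM SRIF-14. Ki obtained by nonlinear regression.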

T2 sequence (P32745 whole entry): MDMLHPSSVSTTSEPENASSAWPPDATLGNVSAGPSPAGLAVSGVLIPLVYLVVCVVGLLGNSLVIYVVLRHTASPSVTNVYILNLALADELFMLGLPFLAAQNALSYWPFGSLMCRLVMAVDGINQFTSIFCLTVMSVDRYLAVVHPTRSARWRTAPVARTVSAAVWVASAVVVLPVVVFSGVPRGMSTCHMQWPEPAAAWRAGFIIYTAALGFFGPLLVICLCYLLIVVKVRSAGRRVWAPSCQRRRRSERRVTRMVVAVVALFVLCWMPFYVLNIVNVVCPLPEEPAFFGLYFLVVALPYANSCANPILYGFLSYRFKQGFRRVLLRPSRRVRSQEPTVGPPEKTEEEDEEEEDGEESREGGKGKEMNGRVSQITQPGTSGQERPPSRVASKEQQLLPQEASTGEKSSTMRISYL
Chain of Somatostatin receptor type 4 (P31391 whole entry): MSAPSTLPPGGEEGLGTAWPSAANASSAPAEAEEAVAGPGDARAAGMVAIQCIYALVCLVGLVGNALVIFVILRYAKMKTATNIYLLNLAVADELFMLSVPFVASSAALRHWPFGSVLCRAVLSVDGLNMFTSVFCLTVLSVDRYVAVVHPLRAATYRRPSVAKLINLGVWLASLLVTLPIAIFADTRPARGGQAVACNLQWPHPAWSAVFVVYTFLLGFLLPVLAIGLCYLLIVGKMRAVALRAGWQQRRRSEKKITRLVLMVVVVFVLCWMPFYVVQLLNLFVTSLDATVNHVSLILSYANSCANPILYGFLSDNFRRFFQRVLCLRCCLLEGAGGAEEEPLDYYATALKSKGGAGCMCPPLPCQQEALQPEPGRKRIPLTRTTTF
Chain of Somatostatin receptor type 5 (P35346 whole entry): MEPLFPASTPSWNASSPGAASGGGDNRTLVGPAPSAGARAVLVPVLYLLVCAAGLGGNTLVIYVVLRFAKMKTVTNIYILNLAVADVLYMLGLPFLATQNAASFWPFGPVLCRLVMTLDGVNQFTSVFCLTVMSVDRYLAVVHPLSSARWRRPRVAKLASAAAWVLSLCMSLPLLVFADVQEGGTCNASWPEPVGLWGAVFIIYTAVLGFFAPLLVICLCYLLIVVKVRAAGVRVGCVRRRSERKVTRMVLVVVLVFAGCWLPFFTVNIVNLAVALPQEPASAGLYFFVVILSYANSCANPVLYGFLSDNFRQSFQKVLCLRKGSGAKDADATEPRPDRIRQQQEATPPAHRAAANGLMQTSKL
T1 sequence (P30874 whole entry): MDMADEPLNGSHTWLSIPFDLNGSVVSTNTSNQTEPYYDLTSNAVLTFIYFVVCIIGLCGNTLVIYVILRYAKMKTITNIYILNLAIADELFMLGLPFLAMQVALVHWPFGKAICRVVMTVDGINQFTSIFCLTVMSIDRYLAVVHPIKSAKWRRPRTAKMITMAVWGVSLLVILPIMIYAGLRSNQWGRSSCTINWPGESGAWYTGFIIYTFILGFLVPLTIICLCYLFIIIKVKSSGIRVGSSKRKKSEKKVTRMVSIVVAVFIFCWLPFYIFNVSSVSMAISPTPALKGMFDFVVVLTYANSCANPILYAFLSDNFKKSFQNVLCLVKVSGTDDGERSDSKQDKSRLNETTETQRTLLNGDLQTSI
Chain of Somatostatin receptor type 1 (P30872 whole entry): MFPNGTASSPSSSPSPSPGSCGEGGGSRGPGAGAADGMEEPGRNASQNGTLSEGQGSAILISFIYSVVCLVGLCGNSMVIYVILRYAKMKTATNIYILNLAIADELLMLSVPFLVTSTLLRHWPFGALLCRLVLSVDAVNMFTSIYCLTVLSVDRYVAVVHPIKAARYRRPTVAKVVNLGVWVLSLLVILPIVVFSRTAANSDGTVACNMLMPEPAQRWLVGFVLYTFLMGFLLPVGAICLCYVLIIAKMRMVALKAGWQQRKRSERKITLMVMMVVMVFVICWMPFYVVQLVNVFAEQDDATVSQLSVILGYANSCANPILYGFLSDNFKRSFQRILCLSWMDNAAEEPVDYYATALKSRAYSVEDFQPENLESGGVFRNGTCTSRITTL

## c1ccc(-c2c[nH]c(C3Cc4c([nH]c5ccccc45)C(C4CCCCC4)N3)n2)cc1 (centres undefined)
[1]
  Ki: > 10000 nM
[2]
  Ki: 1800 nM
[3]
  Ki: > 10000 nM
[4]
  Ki: > 10000 nM

## CCCCC1(CCCC)N[C@@H](c2nc(-c3ccccc3)cs2)Cc2c1[nH]c1ccccc21
[5]
  Ki: 3800 nM

## c1ccc(-c2c[nH]c([C@@H]3Cc4c([nH]c5ccccc45)C4(N3)C3CC5CC(C3)CC4C5)n2)cc1 (some centres undefined)
[5]
  Ki: 84 nM

## CCCCC1(CCCC)N[C@H](c2nc(-c3ccccc3)c[nH]2)Cc2c1[nH]c1ccccc21 [listing 1 of 2 here]
[1]
  Ki: 9800 nM
[2]
  Ki: > 10000 nM
[6]
  IC50: 6.8 nM
[5]
  Ki: 3.4 nM
[3]
  Ki: 3700 nM
[4]
  Ki: > 10000 nM

## CCCCCC1(CCCCC)NC(c2nc(-c3ccccc3)c[nH]2)Cc2c1[nH]c1ccc(C)cc21 (centres undefined)
[6]
  IC50: 450 nM
[5]
  Ki: 6.9 nM

## CCCCC1(CCCC)N[C@H](c2nc(-c3ccccc3)c[nH]2)Cc2c1[nH]c1ccccc21 [listing 2 of 2 here]
[5]
  Ki: 0.79 nM

## CCCCC1(CCCC)N[C@@H](c2nc(-c3ccccc3)c[nH]2)Cc2c1[nH]c1ccccc21
[1]
  Ki: 7100 nM
[2]
  Ki: 3700 nM
[6]
  IC50: 2.7 nM
[5]
  Ki: 0.64 nM
[3]
  Ki: 2200 nM
[4]
  Ki: > 10000 nM

## CC(=O)N1CCC2(CC1)N[C@@H](c1nc(-c3ccccc3)c[nH]1)Cc1c2[nH]c2ccccc12
[5]
  Ki: 71 nM

## CCCCC1(CCCC)N[C@H](c2nc(-c3ccccc3)c(-c3ccccc3)[nH]2)Cc2c1[nH]c1ccccc21
[5]
  Ki: 5500 nM

## CCCCCCC1(CCCCCC)N[C@H](c2nc(-c3ccccc3)c[nH]2)Cc2c1[nH]c1ccccc21
[5]
  Ki: 28 nM

## CCCCCC1(CCCCC)N[C@H](c2nc(-c3ccccc3)c[nH]2)Cc2c1[nH]c1ccccc21
[1]
  Ki: > 10000 nM
[2]
  Ki: > 10000 nM
[6]
  IC50: 0.84 nM
[5]
  Ki: 0.92 nM
[3]
  Ki: > 10000 nM
[4]
  Ki: > 10000 nM

## CCC1(CC)N[C@H](c2nc(-c3ccccc3)c[nH]2)Cc2c1[nH]c1ccccc21
[5]
  Ki: 11 nM

## CCCCCC1N[C@H](c2nc(-c3ccccc3)c[nH]2)Cc2c1[nH]c1ccccc21 (some centres undefined)
[5]
  Ki: 11 nM

## COc1ccc(C2N[C@H](c3nc(-c4ccccc4)c[nH]3)Cc3c2[nH]c2ccccc32)cc1 (some centres undefined)
[5]
  Ki: 60 nM

## c1ccc(-c2c[nH]c([C@@H]3Cc4c([nH]c5ccccc45)C4(Cc5ccccc5C4)N3)n2)cc1
[5]
  Ki: 13 nM

## c1ccc(-c2c[nH]c([C@@H]3Cc4c([nH]c5ccccc45)C(c4ccncc4)N3)n2)cc1 (some centres undefined)
[5]
  Ki: 320 nM

## CC1(C2CCCCC2)N[C@H](c2nc(-c3ccccc3)c[nH]2)Cc2c1[nH]c1ccccc21 (some centres undefined)
[1]
  Ki: > 10000 nM
[2]
  Ki: 4400 nM
[6]
  IC50: 5.4 nM
[5]
  Ki: 0.9 nM
[3]
  Ki: > 10000 nM
[4]
  Ki: > 10000 nM

## CN(C)c1ccc(C2N[C@H](c3nc(-c4ccccc4)c[nH]3)Cc3c2[nH]c2ccccc32)cc1 (some centres undefined)
[5]
  Ki: 33 nM

## O=[N+]([O-])c1ccccc1C1N[C@H](c2nc(-c3ccccc3)c[nH]2)Cc2c1[nH]c1ccccc21 (some centres undefined)
[5]
  Ki: 200 nM

## c1ccc(-c2c[nH]c(-c3cc4c([nH]c5ccccc54)c(C4CCCCC4)n3)n2)cc1
[5]
  Ki: 750 nM

## CCCCC1(CCCC)NC(c2nc(-c3ccccc3)c[nH]2)Cc2c1[nH]c1ccc(OCc3ccccc3)cc21 (centres undefined)
[5]
  Ki: 17 nM

## CCCCC1(CCCC)NC(c2nc(-c3ccccc3)c[nH]2)Cc2c1[nH]c1ccc(Cl)cc21 (centres undefined)
[6]
  IC50: 43 nM
[5]
  Ki: 3.4 nM

## CCCCC1(CCCC)N[C@@H](c2nc(-c3ccccc3)c[nH]2)Cc2c1sc1ccccc21
[5]
  Ki: 430 nM

## C[C@@H](c1c[nH]c2ccccc12)[C@@H](NC(=O)N1CCC(n2c(=O)[nH]c3ccccc32)CC1)C(=O)N[C@@H](CCCCN)C(=O)OC(C)(C)C
[7]
  Ki: 0.01 nM
